Test results published in ChEMBL document CHEMBL5303300, “EUbOPEN Chemogenomics Library - Multiplex” (2023).
Several values for one entry are separate records, joined by “and”; a condition that tells them apart may be missing. Equal values may be shown once.

Key:
HEK-293T = experiment: Multiplex assay against HEK293T; format: toxicity, cell-based; conditions: human, number of replicates 2
How it was run: (§1)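 Live cells carried four stains from seeding: Hoechst33342, BioTracker Green Microtubule Cytoskeleton Dye, MitoTracker Red and Annexin V Alexa Fluor 680. They were imaged on a CQ1 microscope at 37°C and 5% CO2 after compound addition. Using CellPathfinder machine-learning gating, cells were split into Hoechst high-intensity objects or normal cells, normal cells into healthy, pyknosed or fragmented nuclei, and pyknosed cells into mitotic or apoptotic; tubulin, mitochondrial-mass and membrane-permeability phenotypes are per cents of healthy-nucleus cells.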

U2OS = experiment: Multiplex assay against U2OS; format: toxicity, cell-based; conditions: human, number of replicates 2; how it was run: as §1
[1] = 12 h, 1 µM, compound concentration 1 uM
[2] = 12 h, 10 µM, compound concentration 10 uM
[3] = 24 h, 1 µM, compound concentration 1 uM
[4] = 24 h, 10 µM, compound concentration 10 uM
[5] = 48 h, 1 µM, compound concentration 1 uM
[6] = 48 h, 10 µM, compound concentration 10 uM

CC(=O)N(CCN(C)C)c1ccc(N/C(=C2\C(=O)Nc3cc(Cl)ccc32)c2ccccc2)cn1
Population Apoptotic (%) (HEK-293T; [1]): 32% and 41%
Population Fragmented Nuclei (%) (HEK-293T; [1]): 2%
Population Healthy Nuclei (%) (HEK-293T; [1]): 84% and 85%
Population Hoechst High Intensity Objects (%) (HEK-293T; [1]): 5%
Population Membrane Permeable-Phenotype (%) (HEK-293T; [1]): 2% and 3%
Population Mitochondria Different-Phenotype (%) (HEK-293T; [1]): 23% and 26%
Population Mitotic Cells (%) (HEK-293T; [1]): 67% and 58%
Population Normal (%) (HEK-293T; [1]): 94%
Population Pyknosed Nuclei (%) (HEK-293T; [1]): 12%
Population Tubulin-Different-Phenotype (%) (HEK-293T; [1]): 65% and 70%
Total Cell Count (HEK-293T; [1]): 666 and 654
Population Apoptotic (%) (HEK-293T; [2]): 64% and 79%
Population Fragmented Nuclei (%) (HEK-293T; [2]): 3% and 4%
Population Healthy Nuclei (%) (HEK-293T; [2]): 77% and 71%
Population Hoechst High Intensity Objects (%) (HEK-293T; [2]): 14% and 17%
Population Membrane Permeable-Phenotype (%) (HEK-293T; [2]): 1% and 3%
Population Mitochondria Different-Phenotype (%) (HEK-293T; [2]): 93% and 91%
Population Mitotic Cells (%) (HEK-293T; [2]): 35% and 20%
Population Normal (%) (HEK-293T; [2]): 85% and 82%
Population Pyknosed Nuclei (%) (HEK-293T; [2]): 19% and 24%
Population Tubulin-Different-Phenotype (%) (HEK-293T; [2]): 90% and 92%
Total Cell Count (HEK-293T; [2]): 227 and 197
Population Apoptotic (%) (HEK-293T; [3]): 28%
Population Fragmented Nuclei (%) (HEK-293T; [3]): 1% and 4%
Population Healthy Nuclei (%) (HEK-293T; [3]): 89% and 87%
Population Hoechst High Intensity Objects (%) (HEK-293T; [3]): 6% and 7%
Population Membrane Permeable-Phenotype (%) (HEK-293T; [3]): 1% and 3%
Population Mitochondria Different-Phenotype (%) (HEK-293T; [3]): 12% and 10%
Population Mitotic Cells (%) (HEK-293T; [3]): 71%
Population Normal (%) (HEK-293T; [3]): 93% and 92%
Population Pyknosed Nuclei (%) (HEK-293T; [3]): 9% and 8%
Population Tubulin-Different-Phenotype (%) (HEK-293T; [3]): 51% and 49%
Total Cell Count (HEK-293T; [3]): 869 and 891
Population Apoptotic (%) (HEK-293T; [4]): 87% and 94%
Population Fragmented Nuclei (%) (HEK-293T; [4]): 6% and 4%
Population Healthy Nuclei (%) (HEK-293T; [4]): 80% and 83%
Population Hoechst High Intensity Objects (%) (HEK-293T; [4]): 20% and 23%
Population Membrane Permeable-Phenotype (%) (HEK-293T; [4]): 0% and 2%
Population Mitochondria Different-Phenotype (%) (HEK-293T; [4]): 95% and 92%
Population Mitotic Cells (%) (HEK-293T; [4]): 12% and 5%
Population Normal (%) (HEK-293T; [4]): 79% and 76%
Population Pyknosed Nuclei (%) (HEK-293T; [4]): 13% and 12%
Population Tubulin-Different-Phenotype (%) (HEK-293T; [4]): 93% and 92%
Total Cell Count (HEK-293T; [4]): 229 and 181
Population Apoptotic (%) (HEK-293T; [5]): 12% and 13%
Population Fragmented Nuclei (%) (HEK-293T; [5]): 11% and 6%
Population Healthy Nuclei (%) (HEK-293T; [5]): 83% and 88%
Population Hoechst High Intensity Objects (%) (HEK-293T; [5]): 7% and 9%
Population Membrane Permeable-Phenotype (%) (HEK-293T; [5]): 3%
Population Mitochondria Different-Phenotype (%) (HEK-293T; [5]): 1% and 3%
Population Mitotic Cells (%) (HEK-293T; [5]): 87% and 86%
Population Normal (%) (HEK-293T; [5]): 93% and 90%
Population Pyknosed Nuclei (%) (HEK-293T; [5]): 4% and 5%
Population Tubulin-Different-Phenotype (%) (HEK-293T; [5]): 25% and 29%
Total Cell Count (HEK-293T; [5]): 1828 and 1568
Population Apoptotic (%) (HEK-293T; [6]): 86% and 90%
Population Fragmented Nuclei (%) (HEK-293T; [6]): 9% and 5%
Population Healthy Nuclei (%) (HEK-293T; [6]): 81% and 83%
Population Hoechst High Intensity Objects (%) (HEK-293T; [6]): 20% and 19%
Population Membrane Permeable-Phenotype (%) (HEK-293T; [6]): 0% and 3%
Population Mitochondria Different-Phenotype (%) (HEK-293T; [6]): 77% and 80%
Population Mitotic Cells (%) (HEK-293T; [6]): 13% and 10%
Population Normal (%) (HEK-293T; [6]): 79% and 80%
Population Pyknosed Nuclei (%) (HEK-293T; [6]): 8% and 10%
Population Tubulin-Different-Phenotype (%) (HEK-293T; [6]): 93%
Total Cell Count (HEK-293T; [6]): 324 and 235
Population Apoptotic (%) (U2OS; [1]): 72% and 71%
Population Healthy Nuclei (%) (U2OS; [1]): 84% and 68%
Population Hoechst High Intensity Objects (%) (U2OS; [1]): 0% and 1%
Population Membrane Permeable-Phenotype (%) (U2OS; [1]): 1% and 10%
Population Mitochondria Different-Phenotype (%) (U2OS; [1]): 0% and 2%
Population Mitotic Cells (%) (U2OS; [1]): 27% and 28%
Population Normal (%) (U2OS; [1]): 100% and 98%
Population Pyknosed Nuclei (%) (U2OS; [1]): 11% and 12%
Population Tubulin-Different-Phenotype (%) (U2OS; [1]): 52% and 23%
Population Apoptotic (%) (U2OS; [2]): 64% and 80%
Population Fragmented Nuclei (%) (U2OS; [2]): 11% and 8%
Population Healthy Nuclei (%) (U2OS; [2]): 54% and 60%
Population Hoechst High Intensity Objects (%) (U2OS; [2]): 0% and 1%
Population Membrane Permeable-Phenotype (%) (U2OS; [2]): 13% and 19%
Population Mitochondria Different-Phenotype (%) (U2OS; [2]): 86% and 59%
Population Mitotic Cells (%) (U2OS; [2]): 35% and 19%
Population Normal (%) (U2OS; [2]): 100% and 98%
Population Pyknosed Nuclei (%) (U2OS; [2]): 33% and 30%
Population Tubulin-Different-Phenotype (%) (U2OS; [2]): 86% and 71%
Population Apoptotic (%) (U2OS; [3]): 72% and 40%
Population Fragmented Nuclei (%) (U2OS; [3]): 3% and 11%
Population Healthy Nuclei (%) (U2OS; [3]): 85% and 79%
Population Hoechst High Intensity Objects (%) (U2OS; [3]): 0% and 1%
Population Membrane Permeable-Phenotype (%) (U2OS; [3]): 2% and 4%
Population Mitochondria Different-Phenotype (%) (U2OS; [3]): 0%
Population Mitotic Cells (%) (U2OS; [3]): 27% and 60%
Population Normal (%) (U2OS; [3]): 100% and 98%
Population Pyknosed Nuclei (%) (U2OS; [3]): 10% and 9%
Population Tubulin-Different-Phenotype (%) (U2OS; [3]): 59% and 33%
